{"source": "ChEMBL document CHEMBL3804799", "about": "“Synthesis and Biological Evaluation of Novel σ1 Receptor Ligands for Treating Neuropathic Pain: 6-Hydroxypyridazinones” (J Med Chem, 2016)", "key": {"[1]": {"experiment": "AUC (0 to infinity) in Sprague-Dawley rat at 5 mg/kg, iv by LC-MS/MS analysis", "type": "ADME, organism-based", "design": "dose 5 mg/kg, time infinity, route intravenous", "conditions": "in vivo", "in_short": "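Rats (n = 3/group) dosed via lateral tail vein, 5 mg/kg in 100% saline. Serial tail-vein blood into heparinized tubes at 30 min and 1, 2, 3, 4, 5, 6, 8 and 24 h. Plasma separated by centrifugation, proteins precipitated with acetonitrile, analysed by LC/MS.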"}, "Rattus norvegicus [2]": {"tested_on": "Rattus norvegicus", "experiment": "Antiallodynic activity in po dosed Sprague-Dawley rat chronic constriction injury-induced neuropathic pain model assessed as inhibition of mechanical allodynia administered as single dose on day 15th post surgery by Von frey test", "type": "functional", "in_short": "(§1)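 Sciatic nerve CCI in SD rats (Bennett–Xie) under 5% chloral hydrate: four loose 4-0 silk ligatures on the right sciatic nerve, about 1 cm proximal to the trifurcation. Oral dosing in 0.5% methylcellulose (10 mL/kg), twice daily on days 15–18. Testing followed the first dose on day 15 and the last dose on day 18. Mechanical withdrawal threshold by von Frey up–down method, four samplings averaged. 10 rats/group.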"}, "[3]": {"experiment": "Tmax in Sprague-Dawley rat at 80 mg/kg, po administered through gavage by LC-MS/MS analysis", "type": "ADME, organism-based", "conditions": "in vivo", "in_short": "(§2)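 SD rats, n = 3/group. Dosing was either 5 mg/kg iv via tail vein in saline or 80 mg/kg by oral gavage as a suspension in 0.5% methylcellulose. Serial tail-vein blood was drawn into heparinized tubes at 0.5, 1, 2, 3, 4, 5, 6, 8 and 24 h. Plasma was separated, proteins precipitated with acetonitrile, and samples analysed by LC/MS.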"}, "[4]": {"target": "Cannabinoid receptor 1 (Homo sapiens) (UniProt P21554)", "sequence (P21554 whole entry)": "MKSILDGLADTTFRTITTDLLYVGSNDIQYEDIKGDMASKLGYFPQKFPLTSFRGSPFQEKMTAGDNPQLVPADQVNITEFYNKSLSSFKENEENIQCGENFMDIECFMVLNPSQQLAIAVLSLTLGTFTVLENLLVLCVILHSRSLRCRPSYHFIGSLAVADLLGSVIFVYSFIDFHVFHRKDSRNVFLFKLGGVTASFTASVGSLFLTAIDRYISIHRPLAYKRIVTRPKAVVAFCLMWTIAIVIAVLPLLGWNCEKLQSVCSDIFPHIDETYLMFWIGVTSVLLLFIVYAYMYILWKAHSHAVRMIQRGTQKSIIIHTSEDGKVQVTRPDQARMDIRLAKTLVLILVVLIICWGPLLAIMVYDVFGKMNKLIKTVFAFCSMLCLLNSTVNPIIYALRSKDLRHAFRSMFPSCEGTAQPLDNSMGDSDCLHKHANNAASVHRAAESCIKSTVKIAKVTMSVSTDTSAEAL", "experiment": "Displacement of [3H]-CP-55940 from human CB1 receptor expressed in CHO cells at 1 uM after 90 mins by liquid scintillation counting analysis", "type": "cell-based"}, "Mus musculus [5]": {"tested_on": "Mus musculus", "type": "toxicity, organism-based, Kun Ming", "conditions": "in vivo, po, 40 mg/kg"}, "Mus musculus [6]": {"tested_on": "Mus musculus", "type": "toxicity, organism-based, Kun Ming", "conditions": "in vivo, po, 80 mg/kg"}, "[7]": {"target": "Sodium-dependent serotonin transporter (Rattus norvegicus) (UniProt P31652)", "sequence (P31652 whole entry)": "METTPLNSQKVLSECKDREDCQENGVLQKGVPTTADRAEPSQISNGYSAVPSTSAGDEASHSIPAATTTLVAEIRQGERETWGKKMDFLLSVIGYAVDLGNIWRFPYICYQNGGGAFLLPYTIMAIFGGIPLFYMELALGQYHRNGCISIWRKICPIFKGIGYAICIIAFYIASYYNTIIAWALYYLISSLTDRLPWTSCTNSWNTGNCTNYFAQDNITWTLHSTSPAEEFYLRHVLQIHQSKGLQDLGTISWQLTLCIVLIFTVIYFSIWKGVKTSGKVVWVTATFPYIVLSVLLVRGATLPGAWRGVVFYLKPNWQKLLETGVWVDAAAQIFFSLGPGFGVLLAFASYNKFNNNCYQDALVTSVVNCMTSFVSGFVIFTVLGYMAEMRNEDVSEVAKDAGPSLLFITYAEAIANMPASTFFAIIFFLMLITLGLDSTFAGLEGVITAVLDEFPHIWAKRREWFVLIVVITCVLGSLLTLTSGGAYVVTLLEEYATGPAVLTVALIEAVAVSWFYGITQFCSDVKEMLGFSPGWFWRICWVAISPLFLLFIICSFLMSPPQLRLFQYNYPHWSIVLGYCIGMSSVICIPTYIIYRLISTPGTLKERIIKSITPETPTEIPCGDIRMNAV", "experiment": "Inhibition of 5HT transporter in rat cerebral cortex assessed as [3H]-paroxetine uptake at 1 uM after 10 mins by liquid scintillation counting analysis", "type": "tissue-based"}, "[8]": {"experiment": "Half life in Sprague-Dawley rat at 5 mg/kg, iv by LC-MS/MS analysis", "type": "ADME, organism-based", "conditions": "in vivo", "in_short": "as §2"}, "[9]": {"experiment": "Acute toxicity in po dosed Kun Ming mouse assessed as mortality after 24 hrs", "type": "organism-based", "conditions": "in vivo", "in_short": "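Mice, 10 per group, given a single oral dose (10 mL/kg) of 0.5% methylcellulose vehicle or test compound at 200, 500, 1000, 1500 or 2000 mg/kg. Survivors were counted 24 h after dosing and percent mortality per group was calculated. LD50 was derived by statistical analysis.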"}, "Rattus norvegicus [10]": {"tested_on": "Rattus norvegicus", "experiment": "Effect on mechanical allodynia in sham-operated Sprague-Dawley rat at 20 to 80 mg/kg, po administered as bid on days 15th to 18th", "type": "ADME, organism-based", "conditions": "in vivo", "in_short": "as §1"}, "[11]": {"experiment": "Clearance in Sprague-Dawley rat at 5 mg/kg, iv by LC-MS/MS analysis", "type": "ADME, organism-based", "conditions": "in vivo", "in_short": "as §2"}, "Mus musculus [12]": {"tested_on": "Mus musculus", "type": "toxicity, organism-based, Kun Ming", "conditions": "in vivo, po, 160 mg/kg"}, "[13]": {"experiment": "AUC (0 to last) in Sprague-Dawley rat at 80 mg/kg, po administered through gavage by LC-MS/MS analysis", "type": "ADME, organism-based", "design": "dose 80 mg/kg, time 0 - last, route oral", "conditions": "in vivo", "in_short": "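Oral gavage to rats (n = 3/group), 80 mg/kg as suspension in 0.5% methylcellulose. Blood drawn serially from lateral tail vein into heparinized tubes at 30 min and 1, 2, 3, 4, 5, 6, 8 and 24 h. Plasma obtained by centrifugation, acetonitrile protein precipitation, LC/MS quantification.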"}, "Rattus norvegicus [14]": {"tested_on": "Rattus norvegicus", "experiment": "Antiallodynic activity in po dosed Sprague-Dawley rat chronic constriction injury-induced neuropathic pain model assessed as inhibition of mechanical allodynia administered as bid on day 15th and 18th post surgery by Von frey test", "type": "functional", "in_short": "as §1"}, "Rattus norvegicus [15]": {"tested_on": "Rattus norvegicus", "experiment": "Effect on thermal hypersensitivity in sham-operated Sprague-Dawley rat at 20 to 80 mg/kg, po administered as bid on days 15th to 18th", "type": "ADME, organism-based", "conditions": "in vivo", "in_short": "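CCI or sham SD rats, 10 per group, dosed orally in 0.5% methylcellulose (10 mL/kg) twice daily on days 15–18. Tested after the first dose on day 15 and the last dose on day 18. Plantar test: after 30 min acclimation on a glass floor, radiant heat was applied under the hind paw and withdrawal latency recorded. 30 s cutoff; mean of four samplings.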"}, "[16]": {"target": "T1, 5-hydroxytryptamine receptor 1A (Rattus norvegicus) (UniProt P19327)", "T1 sequence (whole entry)": "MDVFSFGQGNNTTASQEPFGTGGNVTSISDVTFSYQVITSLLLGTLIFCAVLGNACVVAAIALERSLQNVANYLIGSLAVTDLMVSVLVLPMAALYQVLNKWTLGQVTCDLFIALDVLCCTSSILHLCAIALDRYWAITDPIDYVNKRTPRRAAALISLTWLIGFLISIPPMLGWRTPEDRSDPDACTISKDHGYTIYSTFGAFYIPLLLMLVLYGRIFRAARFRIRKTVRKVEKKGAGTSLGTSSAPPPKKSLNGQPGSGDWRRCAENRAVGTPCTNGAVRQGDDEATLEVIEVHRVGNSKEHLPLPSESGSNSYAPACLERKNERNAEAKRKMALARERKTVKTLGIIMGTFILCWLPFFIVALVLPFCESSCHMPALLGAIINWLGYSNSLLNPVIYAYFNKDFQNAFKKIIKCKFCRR", "experiment": "Displacement of [3H]-8-OH-DPAT from 5HT1A receptor in rat cerebral cortex at 1 uM after 30 mins by liquid scintillation counting analysis", "type": "tissue-based"}}}
{"smiles": "O=c1ccc(OCCCN2CCCCC2)nn1-c1ccc(Cl)c(Cl)c1", "values": [{"measurement": "AUC(0-inf)", "setting": "[1]", "value": 956, "unit": "ng·h/mL"}, {"measurement": "ED50", "setting": "Rattus norvegicus [2]", "value": 51.9, "unit": "mg/kg"}, {"measurement": "Tmax", "setting": "[3]", "value": 19.8, "unit": "min"}, {"measurement": "inhibition", "setting": "[4]", "value": "< 50", "unit": "%"}, {"measurement": "Activity", "setting": "Mus musculus [5]", "value": 22826.6, "unit": "mm"}, {"measurement": "Activity", "setting": "Mus musculus [6]", "value": 18282.4, "unit": "mm"}, {"measurement": "inhibition", "setting": "[7]", "value": "< 50", "unit": "%"}, {"measurement": "half-life", "setting": "[8]", "value": 83.4, "unit": "min"}, {"measurement": "LD50 at 24 h", "setting": "[9]", "value": "> 2000", "unit": "mg/kg"}, {"measurement": "Activity", "setting": "Rattus norvegicus [10]", "value": "Non-toxic"}, {"measurement": "clearance", "setting": "[11]", "value": 49.3, "unit": "mL/min/kg"}, {"measurement": "Activity", "setting": "Mus musculus [12]", "value": 16458.3, "unit": "mm"}, {"measurement": "AUC(0-t)", "setting": "[13]", "value": 11700, "unit": "ng·h/mL"}, {"measurement": "ED50", "setting": "Rattus norvegicus [14]", "value": 40.3, "unit": "mg/kg"}, {"measurement": "Activity", "setting": "Rattus norvegicus [15]", "value": "Non-toxic"}, {"measurement": "inhibition", "setting": "[16]", "value": "< 50", "unit": "%"}]}
